# CAL PDZ FP-1 = CAL PDZ peptide-binding inhibitors, primary screen, biochemical, fluorescence polarization, Cer-tagged CAL PDZ, HTS. purified CAL PDZ, TMR-peptide fluorescence polarization, 1 h. inhibition, % at 20 µM. 330,000 compounds, 0.02% hits. AID 504414, 2011;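 active = highest replicate inhibition of at least 40%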;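 also: plate controls were DMSO neutral control wells for no effect and unlabeled competitor peptide control wells for full effect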
#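 material = purified tagged CAL PDZ domain construct (CerCALP) | buffer or medium = sodium phosphate/NaCl buffer pH 7.4 with TCEP, IgG, Thesit | reagent = TMR-labelled reporter peptide T*-PRC34 bound in PDZ groove | incubation = 1 h room-temperature incubation prior to read | measured by = fluorescence polarization (mP) | evaluation = percent inhibition from loss of millipolarization | control set = unlabelled peptide and DMSO controls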
# CDK5 inh = inhibitors of human CDK5/p35 kinase, primary screen, biochemical, single concentration | 330,000 compounds, 0.01% hits | Cyclin-dependent kinase 5 (Homo sapiens) + Cyclin-dependent kinase 5 activator 1 (Homo … | inhibition, % at 10 µM | Recombinant CDK5/p35, ADP-Glo luminescence, 60 min | AID 488839, 2010;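 active = highest replicate inhibition of at least 50% and at least 75% of replicates reaching 50%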;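 also: plate controls were DMSO neutral control for no effect and GW8510 at 10 µM for full effect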
# Tb MetRS inh = T. brucei MetRS inhibitors, primary screen, biochemical, luminescence; AID 624268, 2012; inhibition, % at 11.9 µM; purified T. brucei MetRS, ATP depletion, Kinase-Glo luminescence; 360,000 compounds, 0.4% hits;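 active = inhibition above a per-plate cutoff of the control wells' mean inhibition plus 3 SD, cut at about 5.5% in these data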;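 also: 0% = DMSO wells median and 100% = median of wells with control inhibitor compound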
#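 Assay system: T. brucei methionyl-tRNA synthetase, purified | Medium: HEPES buffer with MgCl2, KCl, DTT, spermine, BSA, pyrophosphatase | Compound: 11.9 µM single point | Incubation: 15 min enzyme-compound preincubation, 2 h reaction, 10 min detection, 25 °C | Measured by: Kinase-Glo luciferase luminescence reporting remaining unconsumed ATP | Measure: % inhibition normalized to control-well medians | Replication: Singlicate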
# CAL PDZ FP-2 = untagged CAL PDZ binding inhibitors, primary screen, biochemical, fluorescence polarization, HTS | AID 602252, 2012 | 300,000 compounds, 0.92% hits | Golgi-associated PDZ and coiled-coil motif-containing protein (Homo sapiens), Q9HD26 | inhibition, % at 24.9 µM | purified CAL PDZ, TMR-peptide fluorescence polarization, 1 h;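 active = mean inhibition of at least 30% with at least half of replicates also reaching 30%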;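 also: 0% = DMSO neutral control and 100% = excess unlabeled competitor peptide PRC23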
# Dyrk1A ADPGlo = rat Dyrk1A kinase inhibitors, primary screen, biochemical, single point, plate reader | 310,000 compounds, 0.43% hits | inhibition, % at 12.5 µM | Dual specificity tyrosine-phosphorylation-regulated kinase 1A (Rattus norvegicus), Q63470 | ADP-Glo luminescence, NFATc1 peptide; in the data active = inhibition above about 50%;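 also: plate controls were vehicle with enzyme for no effect and no enzyme for full effect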
# PvdQ inh = P. aeruginosa PvdQ acylase inhibitors, primary screen, biochemical, fluorescence, plate reader and imaging, single point. AID 488965, 2010. 340,000 compounds, 0.063% hits. inhibition, % at 10 µM. purified PvdQ acylase. PvdQ acylase [Pseudomonas aeruginosa LESB58]; in the data active = inhibition above about 30%, passing the limit was not always enough;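 also: 0% = vehicle neutral wells and 100% = reference inhibitor wells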
# The depositor's hits bear a star; · = no result given. Hits are enriched below; roughly 1.4% of the tested compounds scored in any of these assays.
SMILES,CAL PDZ FP-1,CDK5 inh,Tb MetRS inh,CAL PDZ FP-2,Dyrk1A ADPGlo,PvdQ inh
O=C1C(=O)c2ccccc2-c2ccccc21,1,0,38*,-3,49,0
Cc1cccc(C)c1-n1nnnc1C(c1cccc2ccccc12)N1CCC2(CC1)C(=O)NCN2c1ccccc1 (centres undefined),·,·,0,·,·,·
CCOP(=O)(OCC)C(O)c1ccc(N(C)C)cc1 (centres undefined),-1,2,0,30*,2,-11
COc1cccc(C(c2nnnn2C2CCCCC2)N2CCC3(CC2)C(=O)NCN3c2ccccc2)c1OC (centres undefined),·,·,0,·,·,·
CCCCOC(=O)c1ccccc1C(=O)OCCCC,0,1,0,42*,·,-7
COc1cc(/C=C2\C(=O)NC(=O)N(c3ccccc3)C2=O)c([N+](=O)[O-])cc1OC,46*,-3,0,0,6,-12
O=C1NCN(c2ccccc2)C12CCN(C(c1cccc3ccccc13)c1nnnn1C1CCCCC1)CC2 (centres undefined),·,·,-1,·,·,·
CN(Cc1cccc(-c2ccncc2)c1)C(=O)Oc1ccccc1Cc1ccccc1,·,·,0,·,·,·
C=CCn1c(O)c(C(C)=Nc2ccc(C(=O)O)cc2)c(=O)[nH]c1=O,0,-2,1,82*,-2,-11
C=CCn1c(O)c(C(CC)=Nc2ccc(C(=O)O)cc2)c(=O)[nH]c1=O,0,1,0,-4,-3,-15
CN1CC(C(=O)c2cccc(C(F)(F)F)c2)C(c2ccc(Cl)cc2)C1 (centres undefined),1,0,0,59*,4,-2
CCn1c(O)c(C=NCc2cccs2)c(=O)[nH]c1=O,0,0,0,51*,5,-5
CCOC(=O)[C@]12Cc3cc(Cl)ccc3[C@H]1N(C1CCCCC1)C(=O)c1cc(OC)ccc12,·,·,0,·,·,·
Cc1ccc(-n2c(O)c(C=NC3CCCCC3N)c(=O)[nH]c2=O)cc1C (centres undefined),-2,0,-1,-2,-2,-10
Cc1cc(OC(C)C(=O)NCc2ccncc2)c2c3c(c(=O)oc2c1)CCC3 (centres undefined),-1,1,0,31*,-1,-7
COc1ccc(Nc2ncc(C(=O)N3CCC4(CC3)OCCO4)c3ccccc23)cc1,0,0,-1,80*,-3,-14
C1CCC2S[C@H]3CCCCC3NC2C1 (some centres undefined),-1,1,0,58*,1,-7
COc1ccc(NC(=O)N2CCC3(CC2)OCCO3)cc1,-1,-1,0,-3,1,-11
C[C@@]12CC[C@@H](c3cc4c(cc3C1)OCO4)N2c1ccccc1,·,·,0,·,·,·
COc1cc(/C=C2\C(=O)NC(=O)N(c3ccccc3)C2=O)cc(OC)c1O,-1,-3,-1,·,6,-2
Cc1ccc(-n2c(O)c(C=NC3CCCC3)c(=O)[nH]c2=O)c(C)c1,0,0,-1,49*,1,-16
CCC(C)N1C(=O)/C(=C\c2cc3c4c(c2)CCCN4CCC3)C(=O)NC1=S (centres undefined),0,·,0,65*,6,-5
CCn1nc(-c2ccccc2)nc2c(=O)n(C)c(=O)nc1-2,1,1,27*,-4,68*,14
CC1CCN(C(CC(=O)c2ccccc2)C(=O)c2ccccc2)CC1 (centres undefined),0,0,0,-4,2,-10
CC(C)(OOC1(c2ccccc2)NC(=O)c2ccccc21)c1ccccc1 (centres undefined),·,·,-1,·,·,·
CCOP(=O)(NC(C)C)Oc1ccc(SC)c(C)c1 (centres undefined),-1,1,0,-5,4,-3
